Screening results: PubChem, The Scripps Research Institute Molecular Screening Center
TAAR1 ag: human TAAR1 agonists, primary screen, Fluo-8 calcium fluorescence, CHO RD-HGA16 cells; vehicle wells 0%, saturating PEA agonist 100%; AID 624467, 2012; Trace amine-associated receptor 1 (Homo sapiens), Q96RJ0; activation, % at 3 µM; 0.99% of 360,000 active;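 active means activation above the mean activation of all test compounds in the run plus 3 SD, cut at about 38% in these data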
Target sequence (Q96RJ0 whole entry, looked up): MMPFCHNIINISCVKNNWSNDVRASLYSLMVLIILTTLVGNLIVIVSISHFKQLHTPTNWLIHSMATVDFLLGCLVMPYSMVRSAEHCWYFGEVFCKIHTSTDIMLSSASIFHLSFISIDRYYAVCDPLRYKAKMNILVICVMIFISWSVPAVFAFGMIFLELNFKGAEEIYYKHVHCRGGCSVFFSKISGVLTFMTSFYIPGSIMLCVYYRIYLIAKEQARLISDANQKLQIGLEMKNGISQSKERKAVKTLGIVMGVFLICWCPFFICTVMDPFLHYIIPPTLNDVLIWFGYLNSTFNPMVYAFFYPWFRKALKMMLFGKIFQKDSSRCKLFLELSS
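System: CHO RD-HGA16 cells carrying human TAAR1 plus Gα16; Incubation: 17-24 h seeding, 75 min 37 °C dye, 30 min RT; Measured by: Fluo-8 fluorescence, 5 s baseline then 140 s kinetic read; Control set: DMSO and PEA EC100; Replication: single well for each compound.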
OX1R antag-1: antagonists of human orexin 1 receptor (OX1R). Orexin/Hypocretin receptor type 1 (Homo sapiens), O43613. OX1R-expressing cells, FRET antagonist read-out. inhibition, % at 6.6 µM. 1.8% of 330,000 active; in the data active means inhibition mostly above about 38%, no sharp cut-off; inactive means mostly below about 40%;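 further: 0% = agonist challenge alone and 100% = reference antagonist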
OX1R antag-2: OX1R (HCRTR1) antagonists, primary screen, fluorescence, CHO/OX1R cells, Fluo-8 calcium, orexin A; Orexin/Hypocretin receptor type 1 (Homo sapiens), O43613; Fluo-8 calcium fluorescence; inhibition, % at 5 µM; 0.43% of 330,000 active; AID 434989, 2010;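 active means inhibition above its plate's threshold, mean inhibition of all tested compounds on the plate plus 3 SD, cut at about 37% in these data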;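 further: 0% = orexin A challenge wells and 100% = SB-334867-A antagonist wells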
TAAR1 antag: human TAAR1 antagonists, primary screen, Fluo-8 calcium fluorescence, CHO RD-HGA16 cells; Trace amine-associated receptor 1 (Homo sapiens), Q96RJ0; antagonist; inhibition, % at 3 µM; 1.5% of 360,000 active;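 active means inhibition above a per-plate cutoff, the mean inhibition of test compounds on that plate plus 3 SD, cut at about 49% in these data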;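 further: 0% = DMSO plus EC80 beta-PEA response and 100% = DMSO alone without agonist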
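Test system: CHO RD-HGA16 cells bearing hTAAR1 | Reagent: β-PEA, EC80 | Compound dosing: 3 µM, single point | Schedule: Dye loading 75 min at 37 °C, then 30 min room temperature | Signal: Calcium fluorescence with Fluo-8 | Evaluation: Percent inhibition of PEA-evoked calcium signal, max/basal emission ratio | Control set: DMSO-only wells and EC80 β-PEA-stimulated wells | Repeats: Singlicate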
CHO parental Ca: ATP-evoked calcium signal inhibitors, parental CHO, primary screen, counter-screen for OX1R antagonist project, cell-based, fluorescence, Fluo-8 calcium dye; parental CHO-K1, ATP-induced calcium, Fluo-8 fluorescence; 0.63% of 330,000 active; inhibition, % at 5.6 µM;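 active means inhibition above that plate's mean sample inhibition plus 3 SD, cut at about 26% in these data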;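 further: 0% = ATP-challenged DMSO wells and 100% = DMSO wells without ATP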
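Material – parental CHO cells · Reagent – ATP stimulus · Compound – single nominal dose of 5.6 µM per compound · Detection – Fluo-8 fluorescence · Read-out basis – percent inhibition of calcium signal · Controls – ATP-challenged DMSO wells low, unchallenged DMSO wells high · Repeats – no replicates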
GPR7 antag: GPR7 receptor antagonists, primary screen, cell-based, fluorescence, single concentration. Neuropeptides B/W receptor type 1 (Homo sapiens), P48145. GPR7-expressing cells, fluorescence antagonist assay. inhibition, % at 4.4 µM. 1.1% of 290,000 active. AID 1861, 2009; in the data active means inhibition above about 16%, passing the limit was not always enough;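 further: cells stimulated with the agonist NPW; 0% = agonist with vehicle and 100% = vehicle without agonist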
Target sequence (P48145 whole entry, looked up): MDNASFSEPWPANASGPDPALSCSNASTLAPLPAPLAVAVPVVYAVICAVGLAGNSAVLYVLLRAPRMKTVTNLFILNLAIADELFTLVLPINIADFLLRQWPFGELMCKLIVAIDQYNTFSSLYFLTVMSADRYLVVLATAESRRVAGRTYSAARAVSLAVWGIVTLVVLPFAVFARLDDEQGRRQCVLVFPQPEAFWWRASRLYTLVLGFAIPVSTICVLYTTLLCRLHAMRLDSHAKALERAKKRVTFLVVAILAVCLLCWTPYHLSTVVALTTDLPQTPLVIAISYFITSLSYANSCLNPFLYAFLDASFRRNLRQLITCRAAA
TAAR1 ag confirm: human TAAR1 agonists, retest of hits, confirmation, Fluo-8 calcium fluorescence, CHO RD-HGA16 cells | scaled: DMSO 0%, maximal phenethylamine 100% | 82% of 2,400 active | activation, % at 3 µM | shares compounds with TAAR1 ag | AID 651783, 2012;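 active means activation above a cutoff set at the run's mean compound activation plus 3 SD, cut at about 39% in these data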
Ga16 nonsel ag: nonselective calcium mobilization agonists, CHO-Ga16 cells, counter-screen for hTAAR1 agonist project, cell-based, fluorescence, CHO-Ga16 parental line; activation, % at 3 µM; shares compounds with TAAR1 ag; Fluo-8 calcium fluorescence; normalized to maximal ATP response, DMSO zero; 50% of 2,400 active;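 active means activation above the run cutoff, the mean activation over all tested wells plus 3 SD, cut at about 12% in these data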;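 further: 0% = DMSO wells and 100% = maximal ATP response on the peak over basal ratio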
TAAR1 desens: TAAR1 desensitization by agonist hits, confirmation, counter-screen for TAAR1 agonist project, cell-based, fluorescence, tachyphylaxis. 46% of 2,400 active. shares compounds with TAAR1 ag. CHO RD-HGA16 hTAAR1, Fluo-8 calcium, beta-PEA response inhibition. inhibition, % at 3 µM;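 active means inhibition above the run cutoff, the mean inhibition of all test compounds plus 3 SD, cut at about 49% in these data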;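 further: beta-PEA stimulus applied at its EC80; loss of beta-PEA calcium signal after compound pretreatment read as receptor desensitization; 0% = DMSO with beta-PEA at EC80 and 100% = DMSO alone without agonist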
Ga16 antag count: inhibition of ATP-evoked calcium response in CHO-Ga16 cells, counter-screen for TAAR1 agonist project, cell-based, fluorescence. inhibition, % at 3 µM. 39% of 2,400 active. CHO-Ga16 ATP-induced calcium, Fluo-8 fluorescence. shares compounds with TAAR1 ag. AID 651952, 2012;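 active means inhibition above the plate's mean compound inhibition plus 3 SD, computed per plate, cut at about 22% in these data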;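 further: 0% = EC80 ATP with DMSO and 100% = DMSO wells without ATP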
* = called active by the depositor; . = no result shown. Hits are enriched below; roughly 4.6% of the tested compounds scored in any of these assays.

SMILES | TAAR1 ag | OX1R antag-1 | OX1R antag-2 | TAAR1 antag | CHO parental Ca | GPR7 antag | TAAR1 ag confirm | Ga16 nonsel ag | TAAR1 desens | Ga16 antag count
O=C(CCCC1=NS(=O)(=O)c2ccccc2N1)N1CCN(c2ccc(Cl)cc2)CC1 | 6 | 19 | -32 | 11 | -10 | -1 | . | . | . | .
CCCCCC(=O)N1C[C@H](O)[C@@H](n2cc(-c3ccc(F)cc3)nn2)C[C@@H]1c1ccc(OC)cc1 | 2 | . | . | 20 | . | . | . | . | . | .
O=S1(=O)CC(N2CCCC2)CN1CCc1ccccc1 (stereo not drawn) | 56* | . | . | -7 | . | . | 45* | 0 | 6 | 16
O=C(CN(C1CCCCC1)C1CCCCC1)N1CCc2ccccc2C1 | 96* | 21 | -39 | 99* | -25 | -3 | 106* | 21* | 105* | 29*
CCN(CC(=O)NC)S(=O)(=O)c1ccc(C)cc1 | 8 | 14 | -12 | 3 | -7 | -14 | . | . | . | .
CSc1nc(-c2ccc(Cl)cc2)nn1S(=O)(=O)c1ccccc1 | . | 10 | -8 | . | -8 | -4 | . | 11 | . | -4
CCc1ccc(C(c2c(C)nn(-c3ccccc3)c2N)c2c(C)nn(-c3ccccc3)c2N)cc1 | -2 | 16 | -11 | 3 | -22 | 4 | . | . | . | .
Cc1ccc(CN2CCNC(=O)C2CC(=O)N(C)CCc2ccccc2)cc1 (stereo not drawn) | 59* | 7 | -27 | -11 | -14 | -13 | 78* | 0 | 37 | 0
Cc1ccc2nc(N3CCN(C)CC3)c(C#N)cc2c1 | 24 | 21 | -3 | -1 | 2 | -11 | . | . | . | .
Nc1c(-c2n[nH]c(=S)n2-c2ccc(Cl)cc2Cl)cnn1-c1ccccc1 | 97* | -7 | -12 | 16 | -4 | -5 | 73* | 44* | 36 | 28*
CCc1nc(N)c(C#N)c(-c2ccco2)c1C | 81* | 30 | -9 | -18 | -2 | -12 | 4 | 3 | 2 | 3
Cc1ccc(NC(=O)c2ccc(S(=O)(=O)N3CCCCC3)cc2)cc1 | 48* | 20 | -16 | -11 | -16 | -12 | 1 | 4 | 10 | 11
O=C(COc1ccc(Cl)cc1Cl)NC(=S)N1CCCc2ccccc21 | 51* | 37 | 1 | -16 | -10 | -4 | 30 | 6 | 2 | 9
CCOC(=O)C1(Cc2cccc(OC)c2)CCCN(C(=O)CCN2CCCO2)C1 (stereo not drawn) | 1 | 15 | -21 | -29 | -11 | -15 | . | . | . | .
CCCCc1c(-c2ccccc2OC)ncn1CCc1ccccc1Cl | 64* | . | . | 89* | . | . | 74* | 11 | 75* | 36*
NS(=O)(=O)c1ccc(CCNC(=O)CNCCc2ccccc2)cc1 | 71* | -9 | 2 | 18 | -6 | -15 | 90* | 1 | 70* | 4
O=C(Nc1ccc(F)cc1)N1CCc2ccccc2C1 | 46* | 18 | -12 | -8 | -10 | 6 | 41* | 2 | 0 | 6
COC(=O)N/N=C/c1cn(CCOc2ccccc2)c2ccccc12 | 11 | 51 | -18 | 25 | -11 | -7 | . | . | . | .
O=C1C=C(c2ccccc2)C(=O)N1Nc1ccccc1 | 51* | 27 | 26 | 16 | 14 | 1 | 70* | 48* | 43 | 35*
COC(=O)C1=C(C)N(Cc2cccc(C(F)(F)F)c2)C(=NCc2ccc3c(c2)OCO3)NC1c1cccc(C(F)(F)F)c1 (stereo not drawn) | 40* | . | . | 34 | . | . | 36 | 13* | 25 | 33*
CCCCCc1c(-c2ccc(F)cc2)ncn1CCc1ccccc1OC | 24 | . | . | 47 | . | . | . | . | . | .
CC(C)NC(=O)C1(C)CCCN1Cc1ccccc1C#N (stereo not drawn) | 1 | . | . | -18 | . | . | . | . | . | .
NC(CCc1ccccc1)c1csc(Nc2ccc(C(F)(F)F)cn2)n1 (stereo not drawn) | 56* | . | . | 21 | . | . | 40* | 25* | 40 | 36*
NC(=O)CC(NC(=O)Cc1ccc(Cl)cc1)c1ccc(NCCc2ccccc2F)c([N+](=O)[O-])c1 (stereo not drawn) | . | 9 | 0 | . | -7 | . | . | 3 | . | 5
O=C(COC(=O)C1CC2CCCC(C1)C2=O)Nc1ccc(Cl)cn1 (stereo not drawn) | 0 | -2 | -11 | 3 | -7 | . | . | . | . | .
SMILES | TAAR1 ag | OX1R antag-1 | OX1R antag-2 | TAAR1 antag | CHO parental Ca | GPR7 antag | TAAR1 ag confirm | Ga16 nonsel ag | TAAR1 desens | Ga16 antag count
O=C(C[C@@H]1C=C[C@H](NC(=O)Cc2ccccn2)[C@@H](CO)O1)NCCc1ccccc1 | . | . | . | . | . | . | . | 6 | . | 8
CN1[C@@H](COCc2ccccc2)C=CS1(=O)=O | 1 | . | . | -16 | . | . | . | . | . | .
O=C(CCCCl)N1CCc2[nH]c3ccccc3c2C1 | 89* | . | . | 87* | . | . | 97* | 0 | 92* | 8
C=CCC[C@@H](Cc1ccc(F)cc1)C(=O)OC[C@H](Cc1c[nH]c2ccccc12)NC(=O)[C@@H](CC=C)CC(=O)NCCO | 74* | 6 | 28 | 80* | 7 | . | 52* | 30* | 76* | 51*
Cc1csc(=O)n1CCC(=O)OCC(=O)N(C)c1c(N)n(Cc2ccccc2)c(=O)[nH]c1=O | 3 | . | . | -14 | . | . | . | . | . | .
Cc1nccn1CCC(=O)NC1CC(C)(C)Cc2c1cnn2-c1ccccc1 (stereo not drawn) | 2 | . | . | -3 | . | . | . | . | . | .
CC(C)c1ccc(/C=C/C(=O)Nc2nc3ccc([N+](=O)[O-])cc3s2)cc1 | 12 | 18 | -11 | -14 | 0 | -12 | . | . | . | .
